From ChEMBL document CHEMBL2401703, “Synthesis of pyrazolo[1,5-a][1,3,5]triazine derivatives as inhibitors of thymidine phosphorylase” (Eur J Med Chem, 2013)
Activity calls are given as the source filed them. The calls are words filed in the database; no cut-off is given here.

Key:
[1] = molecular target: Thymidine phosphorylase (Escherichia coli K-12) (UniProt P07650); test: Inhibition of recombinant Escherichia coli thymidine phosphorylase using thymidine as substrate at 50 uM by UV-spectrophotometric analysis relative to control
Sequence of Thymidine phosphorylase (Escherichia coli K-12) (P07650 whole entry, looked up): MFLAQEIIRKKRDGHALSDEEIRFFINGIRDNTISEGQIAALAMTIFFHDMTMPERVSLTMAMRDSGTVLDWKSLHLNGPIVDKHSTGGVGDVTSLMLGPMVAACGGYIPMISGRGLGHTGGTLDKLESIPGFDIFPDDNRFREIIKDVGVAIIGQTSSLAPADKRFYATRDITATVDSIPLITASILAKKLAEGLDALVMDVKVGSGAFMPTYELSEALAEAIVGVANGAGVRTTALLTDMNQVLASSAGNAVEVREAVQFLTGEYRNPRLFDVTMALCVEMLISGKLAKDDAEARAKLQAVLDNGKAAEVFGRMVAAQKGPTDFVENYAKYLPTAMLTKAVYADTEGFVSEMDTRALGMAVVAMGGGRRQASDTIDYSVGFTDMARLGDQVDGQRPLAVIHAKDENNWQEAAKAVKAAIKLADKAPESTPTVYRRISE
In short: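 TP (1.5 U/ml stock in pH 7.0 phosphate buffer) mixed with compound in DMSO (DMSO alone as blank) and thymidine (5 mM stock, 200 µl into 1 ml total) in pH 7.4 phosphate buffer. Absorbance decrease at 290 nm read at 4, 8, 12, 16 and 20 min. Velocity taken from the slope of a linear fit. Percent inhibition calculated versus the blank.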

Thymidine phosphorylase = Thymidine phosphorylase (Escherichia coli K-12, UniProt P07650); test: Inhibition of recombinant Escherichia coli thymidine phosphorylase using thymidine as substrate by UV-spectrophotometric analysis
Sequence of Thymidine phosphorylase (P07650 whole entry): as the sequence (P07650 whole entry, looked up) above

[2] = molecular target: Thymidine phosphorylase (Escherichia coli K-12) (UniProt P07650); test: Ratio of 7-deazaxanthine IC50 to compound IC50 for recombinant Escherichia coli thymidine phosphorylase
[3] = molecular target: Thymidine phosphorylase (Escherichia coli K-12) (UniProt P07650); test: Non-competitive inhibition of recombinant Escherichia coli thymidine phosphorylase using thymidine as substrate at 0.01 to 0.2 uM by Lineweaver-burk plot analysis

**Q.** For `O=c1[nH]c(=O)n2nc(C(F)(F)F)cc2[nH]1`, which inhibition [1] is on record?
**A.** < 50%

**Q.** With `Cc1cc2[nH]c(=S)[nH]c(=O)n2n1` as the molecule, how does the IC50 (Thymidine phosphorylase) read?
**A.** 79.4 µM

**Q.** What about the inhibition [1] of the same molecule?
**A.** < 50%

**Q.** With `O=c1[nH]c(=S)[nH]c2c(Cl)cnn12` as the molecule, how does the IC50 (Thymidine phosphorylase) read?
**A.** 27.6 µM

**Q.** And the inhibition [1]?
**A.** 50%

**Q.** How did the inhibition [1] turn out when `Cc1ccc(-c2cnn3c(=O)[nH]c(=O)[nH]c23)cc1` was run?
**A.** < 50%

**Q.** What does the source list for `Cc1cnn2c(=O)[nH]c(=S)[nH]c12`?
**A.** IC50 (Thymidine phosphorylase): 87.3 µM; inhibition [1]: < 50%

**Q.** Which results are given for `O=c1[nH]c(=S)[nH]c2ccnn12`?
**A.** IC50 (Thymidine phosphorylase): 68.2 µM; inhibition [1]: < 50%

**Q.** For `O=c1[nH]c(=S)[nH]c2c(-c3ccc(I)cc3)cnn12`, which Ratio IC50 [2] is on record?
**A.** 150

**Q.** What about the IC50 (Thymidine phosphorylase) of the same molecule?
**A.** 0.21 µM

**Q.** How did the IC50 (Thymidine phosphorylase) turn out when `O=c1[nH]c(=S)[nH]c2cc(-c3ccc(F)cc3)nn12` was run?
**A.** 41.7 µM

**Q.** What about the inhibition [1] of the same molecule?
**A.** 50%

**Q.** How did the IC50 (Thymidine phosphorylase) turn out when `COc1ccc(-c2cnn3c(=O)[nH]c(=S)[nH]c23)cc1` was run?
**A.** 39.7 µM

**Q.** What about the inhibition [1] of the same molecule?
**A.** 50%

**Q.** `O=c1[nH]c(=O)n2nc(-c3ccc(Br)cc3)cc2[nH]1` was tested. Which inhibition [1] did it give?
**A.** < 50%

**Q.** `O=c1[nH]c(=O)n2nc(-c3ccc(Cl)cc3)cc2[nH]1` was tested. Which inhibition [1] did it give?
**A.** < 50%

**Q.** Which IC50 (Thymidine phosphorylase) does the source give for `CC(C)(C)c1cc2[nH]c(=S)[nH]c(=O)n2n1` here?
**A.** 29.1 µM

**Q.** What about the inhibition [1] of the same molecule?
**A.** 50%

**Q.** `O=c1[nH]c(=S)[nH]c2cc(C(F)(F)F)nn12` was tested. Which IC50 (Thymidine phosphorylase) did it give?
**A.** 32.6 µM

**Q.** And the inhibition [1]?
**A.** 50%

**Q.** For `CC(C)(C)c1cc2[nH]c(=O)[nH]c(=O)n2n1`, which inhibition [1] is on record?
**A.** < 50%

**Q.** How did the inhibition [1] turn out when `O=c1[nH]c(=O)n2ncc(-c3ccc(Br)cc3)c2[nH]1` was run?
**A.** < 50%

**Q.** Which results are given for `O=c1[nH]c(=S)[nH]c2cc(-c3ccc(Br)cc3)nn12`?
**A.** IC50 (Thymidine phosphorylase): 34.9 µM; inhibition [1]: 50%

**Q.** For `Cc1cnn2c(=O)[nH]c(=O)[nH]c12`, which inhibition [1] is on record?
**A.** < 50%

**Q.** How did the inhibition [1] turn out when `O=c1[nH]c(=O)n2ncc(-c3ccccc3)c2[nH]1` was run?
**A.** < 50%

**Q.** `COc1ccc(-c2cnn3c(=O)[nH]c(=O)[nH]c23)cc1` was tested. Which inhibition [1] did it give?
**A.** < 50%

**Q.** With `O=c1[nH]c(=S)[nH]c2c(-c3ccc([N+](=O)[O-])cc3)cnn12` as the molecule, how does the IC50 (Thymidine phosphorylase) read?
**A.** 0.58 µM

**Q.** For `O=c1[nH]c(=S)[nH]c2c(-c3ccc(S(F)(F)(F)(F)F)cc3)cnn12`, which inhibition [3] is on record?
**A.** Active

**Q.** And the Ratio IC50 [2]?
**A.** 800

**Q.** And the IC50 (Thymidine phosphorylase)?
**A.** 0.04 µM

**Q.** `O=c1[nH]c(=O)n2nc(-c3ccc(F)cc3)cc2[nH]1` was tested. Which inhibition [1] did it give?
**A.** < 50%

**Q.** With `O=c1[nH]c(=S)[nH]c2c(-c3ccccc3)cnn12` as the molecule, how does the IC50 (Thymidine phosphorylase) read?
**A.** 26.3 µM

**Q.** What about the inhibition [1] of the same molecule?
**A.** 50%

**Q.** Which results are given for `O=c1[nH]c(=S)[nH]c2c(-c3ccc(F)cc3)cnn12`?
**A.** IC50 (Thymidine phosphorylase): 10.5 µM; inhibition [1]: 50%

**Q.** How did the inhibition [1] turn out when `Cc1cc2[nH]c(=O)[nH]c(=O)n2n1` was run?
**A.** < 50%

**Q.** How did the inhibition [1] turn out when `O=c1[nH]c(=O)n2nccc2[nH]1` was run?
**A.** < 50%

**Q.** Which IC50 (Thymidine phosphorylase) does the source give for `O=c1[nH]c(=S)[nH]c2c(-c3ccc(Br)cc3)cnn12` here?
**A.** 0.63 µM

**Q.** What about the inhibition [1] of the same molecule?
**A.** 50%

**Q.** For `O=c1[nH]c(=O)n2ncc(-c3ccc(C(F)(F)F)cc3)c2[nH]1`, which inhibition [1] is on record?
**A.** < 50%

**Q.** Which IC50 (Thymidine phosphorylase) does the source give for `O=c1[nH]c(=S)[nH]c2cc(-c3ccc(C(F)(F)F)cc3)nn12` here?
**A.** 9.9 µM

**Q.** And the inhibition [1]?
**A.** 50%

**Q.** With `O=c1[nH]c(=S)[nH]c2c(I)cnn12` as the molecule, how does the IC50 (Thymidine phosphorylase) read?
**A.** 20.8 µM

**Q.** And the inhibition [1]?
**A.** 50%

**Q.** With `COc1ccc(-c2cc3[nH]c(=O)[nH]c(=O)n3n2)cc1` as the molecule, how does the inhibition [1] read?
**A.** < 50%

**Q.** How did the inhibition [1] turn out when `O=c1[nH]c(=O)n2ncc(I)c2[nH]1` was run?
**A.** < 50%

**Q.** `O=c1[nH]c(=O)n2ncc(-c3ccc(Cl)cc3)c2[nH]1` was tested. Which inhibition [1] did it give?
**A.** < 50%

**Q.** With `O=c1[nH]c(=S)[nH]c2c(Br)cnn12` as the molecule, how does the IC50 (Thymidine phosphorylase) read?
**A.** 44.4 µM

**Q.** And the inhibition [1]?
**A.** 50%

**Q.** How did the IC50 (Thymidine phosphorylase) turn out when `O=c1[nH]c(=S)[nH]c2c(-c3ccc(C(F)(F)F)cc3)cnn12` was run?
**A.** 0.24 µM

**Q.** And the inhibition [1]?
**A.** 50%

**Q.** How did the IC50 (Thymidine phosphorylase) turn out when `COc1ccc(-c2cc3[nH]c(=S)[nH]c(=O)n3n2)cc1` was run?
**A.** 28.4 µM

**Q.** And the inhibition [1]?
**A.** 50%

**Q.** `CCOc1ccc(-c2cnn3c(=O)[nH]c(=S)[nH]c23)cc1` was tested. Which IC50 (Thymidine phosphorylase) did it give?
**A.** 15.5 µM

**Q.** With `O=c1[nH]c(=O)n2nc(-c3ccccc3)cc2[nH]1` as the molecule, how does the inhibition [1] read?
**A.** < 50%

**Q.** How did the inhibition [1] turn out when `CC(C)(C)c1ccc(-c2cnn3c(=O)[nH]c(=O)[nH]c23)cc1` was run?
**A.** < 50%

**Q.** Which IC50 (Thymidine phosphorylase) does the source give for `CC(C)(C)c1ccc(-c2cc3[nH]c(=S)[nH]c(=O)n3n2)cc1` here?
**A.** 6.6 µM

**Q.** What about the inhibition [1] of the same molecule?
**A.** 50%

**Q.** For `O=c1[nH]c(=S)[nH]c2c(-c3ccc(Cl)cc3)cnn12`, which IC50 (Thymidine phosphorylase) is on record?
**A.** 0.54 µM

**Q.** And the inhibition [1]?
**A.** 50%

**Q.** `O=c1[nH]c(=O)n2nc(-c3ccc(C(F)(F)F)cc3)cc2[nH]1` was tested. Which inhibition [1] did it give?
**A.** < 50%

**Q.** For `O=c1[nH]c(=O)n2ncc(Cl)c2[nH]1`, which inhibition [1] is on record?
**A.** < 50%

**Q.** Which IC50 (Thymidine phosphorylase) does the source give for `Cc1ccc(-c2cc3[nH]c(=S)[nH]c(=O)n3n2)cc1` here?
**A.** 19.3 µM

**Q.** And the inhibition [1]?
**A.** 50%

**Q.** How did the inhibition [1] turn out when `Cc1ccc(-c2cc3[nH]c(=O)[nH]c(=O)n3n2)cc1` was run?
**A.** < 50%

**Q.** `O=c1[nH]c(=O)n2ncc(Br)c2[nH]1` was tested. Which inhibition [1] did it give?
**A.** < 50%

**Q.** With `Cc1ccc(-c2cnn3c(=O)[nH]c(=S)[nH]c23)cc1` as the molecule, how does the IC50 (Thymidine phosphorylase) read?
**A.** 1.7 µM

**Q.** What about the inhibition [1] of the same molecule?
**A.** 50%

**Q.** `O=c1[nH]c(=O)n2ncc(-c3ccc(F)cc3)c2[nH]1` was tested. Which inhibition [1] did it give?
**A.** < 50%

**Q.** With `CC(C)(C)c1ccc(-c2cnn3c(=O)[nH]c(=S)[nH]c23)cc1` as the molecule, how does the IC50 (Thymidine phosphorylase) read?
**A.** 5.6 µM

**Q.** What about the inhibition [1] of the same molecule?
**A.** 50%

**Q.** Which results are given for `O=c1[nH]c(=S)[nH]c2cc(-c3ccc(Cl)cc3)nn12`?
**A.** IC50 (Thymidine phosphorylase): 33.5 µM; inhibition [1]: 50%

**Q.** With `CC(C)(C)c1ccc(-c2cc3[nH]c(=O)[nH]c(=O)n3n2)cc1` as the molecule, how does the inhibition [1] read?
**A.** < 50%
